From ChEMBL document CHEMBL3627671, “Novel derivatives of nitro-substituted salicylic acids: Synthesis, antimicrobial activity and cytotoxicity” (Bioorg Med Chem, 2015)
Values after ≈ are worked out from the molar mass of the structure shown.

Columns and labels:
[1] = tested on: Mycobacterium tuberculosis; test: Antimycobacterial activity against Mycobacterium tuberculosis H37Rv 331/88 after 14 days; format: functional; settings: H37Rv 331/88, 336 h
[2] = tested on: Mycobacterium tuberculosis; test: Antimycobacterial activity against Mycobacterium tuberculosis H37Rv 331/88 after 21 days; format: functional; settings: H37Rv 331/88, 504 h
Mycobacterium avium [3] = test: Antimycobacterial activity against Mycobacterium avium 330/80 after 14 days; format: functional; settings: 330/80, 336 h
Mycobacterium avium [4] = test: Antimycobacterial activity against Mycobacterium avium 330/80 after 21 days; format: functional; settings: 330/80, 504 h
Mycobacterium kansasii [5] = test: Antimycobacterial activity against Mycobacterium kansasii 235/80 after 7 days; format: functional; settings: 235/80, 168 h
How it was run: (§1)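 Šula's semisynthetic medium micromethod at 37 °C, read after 7, 14 and 21 days. The 1.0 McFarland suspension was diluted 10^-4. MIC determined. 6509/96 is a clinical isolate.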

Mycobacterium kansasii [6] = test: Antimycobacterial activity against Mycobacterium kansasii 235/80 after 14 days; format: functional; settings: 235/80, 336 h; how it was run: as §1
Mycobacterium kansasii [7] = test: Antimycobacterial activity against Mycobacterium kansasii 235/80 after 21 days; format: functional; settings: 235/80, 504 h; how it was run: as §1
Mycobacterium kansasii [8] = test: Antimycobacterial activity against Mycobacterium kansasii 6509/96 after 7 days; format: functional; settings: 6509/96, 168 h; how it was run: as §1
Mycobacterium kansasii [9] = test: Antimycobacterial activity against Mycobacterium kansasii 6509/96 after 14 days; format: functional; settings: 6509/96, 336 h; how it was run: as §1
Mycobacterium kansasii [10] = test: Antimycobacterial activity against Mycobacterium kansasii 6509/96 after 21 days; format: functional; settings: 6509/96, 504 h; how it was run: as §1
Staphylococcus aureus [11] = test: Antibacterial activity against Staphylococcus aureus CCM 4516/08 after 24 hrs by microdilution broth method; format: functional; settings: CCM 4516/08, 24 h
Staphylococcus aureus [12] = test: Antibacterial activity against Staphylococcus aureus CCM 4516/08 after 48 hrs by microdilution broth method; format: functional; settings: CCM 4516/08, 48 h
Staphylococcus aureus [13] = test: Antibacterial activity against methicillin-resistant Staphylococcus aureus H 5996/08 after 24 hrs by microdilution broth method; format: functional; settings: H 5996/08, 24 h
Staphylococcus aureus [14] = test: Antibacterial activity against methicillin-resistant Staphylococcus aureus H 5996/08 after 48 hrs by microdilution broth method; format: functional; settings: H 5996/08, 48 h
[15] = tested on: Staphylococcus epidermidis; test: Antibacterial activity against Staphylococcus epidermidis H 6966/08 after 24 hrs by microdilution broth method; format: functional; settings: H 6966/08, 24 h
How it was run: (§2)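 Mueller-Hinton broth microdilution (modified M07-A07), pH 7.4 (±0.2). Compounds dissolved in DMSO, tested at final 500 to 0.49 µmol/L. Inoculum in sterile water matched to 0.5 McFarland. Incubated in the dark, humid atmosphere, 35 °C, read at 24 and 48 h visually and at 540 nm. MIC taken as ≥95% growth reduction (IC95) versus control.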

[16] = tested on: Staphylococcus epidermidis; test: Antibacterial activity against Staphylococcus epidermidis H 6966/08 after 48 hrs by microdilution broth method; format: functional; settings: H 6966/08, 48 h; how it was run: as §2
Enterococcus sp. [17] = test: Antibacterial activity against Enterococcus sp. J 14365/08 after 24 hrs by microdilution broth method; format: functional; settings: J 14365/08, 24 h; how it was run: as §2
Enterococcus sp. [18] = test: Antibacterial activity against Enterococcus sp. J 14365/08 after 48 hrs by microdilution broth method; format: functional; settings: J 14365/08, 48 h; how it was run: as §2
Escherichia coli [19] = test: Antibacterial activity against Escherichia coli CCM4517 after 24 hrs by microdilution broth method; format: functional; settings: CCM4517, 24 h; how it was run: as §2
Escherichia coli [20] = test: Antibacterial activity against Escherichia coli CCM4517 after 48 hrs by microdilution broth method; format: functional; settings: CCM4517, 48 h; how it was run: as §2
Klebsiella pneumoniae [21] = test: Antibacterial activity against Klebsiella pneumoniae D 11750/08 after 24 hrs by microdilution broth method; format: functional; settings: D 11750/08, 24 h; how it was run: as §2
Klebsiella pneumoniae [22] = test: Antibacterial activity against Klebsiella pneumoniae D 11750/08 after 48 hrs by microdilution broth method; format: functional; settings: D 11750/08, 48 h; how it was run: as §2
Klebsiella pneumoniae [23] = test: Antibacterial activity against ESBL-positive Klebsiella pneumoniae J 14368/08 after 24 hrs by microdilution broth method; format: functional; settings: J 14368/08, 24 h; how it was run: as §2
Klebsiella pneumoniae [24] = test: Antibacterial activity against ESBL-positive Klebsiella pneumoniae J 14368/08 after 48 hrs by microdilution broth method; format: functional; settings: J 14368/08, 48 h; how it was run: as §2
Pseudomonas aeruginosa [25] = test: Antibacterial activity against Pseudomonas aeruginosa CCM 1961 after 24 hrs by microdilution broth method; format: functional; settings: CCM 1961, 24 h; how it was run: as §2
Pseudomonas aeruginosa [26] = test: Antibacterial activity against Pseudomonas aeruginosa CCM 1961 after 48 hrs by microdilution broth method; format: functional; settings: CCM 1961, 48 h; how it was run: as §2
Candida albicans [27] = test: Antifungal activity against Candida albicans ATCC 44859 after 24 hrs by microdilution broth method; format: functional; settings: ATCC 44859, 24 h
How it was run: (§3)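 CLSI M27-A3 broth microdilution in RPMI 1640 with glutamine, buffered to pH 7.0 with MOPS; DMSO diluent. Yeast inoculum 5 × 10^3 ± 0.2 CFU/mL. Moulds grown on Sabouraud agar 3–10 days before spore harvest, final inoculum 0.5-5 × 10^4 CFU/mL, checked in a Bürker chamber. Incubated dark, humid, 35 °C, read at 24 and 48 h visually and at 540 nm. MIC taken as ≥80% (yeasts) or ≥50% (filamentous) growth reduction versus control.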

Candida albicans [28] = test: Antifungal activity against Candida albicans ATCC 44859 after 48 hrs by microdilution broth method; format: functional; settings: ATCC 44859, 48 h; how it was run: as §3
Candida tropicalis [29] = test: Antifungal activity against Candida tropicalis 156 after 24 hrs by microdilution broth method; format: functional; settings: Candida tropicalis, 156, 24 h; how it was run: as §3
Candida tropicalis [30] = test: Antifungal activity against Candida tropicalis 156 after 48 hrs by microdilution broth method; format: functional; settings: Candida tropicalis, 156, 48 h; how it was run: as §3
Pichia kudriavzevii [31] = test: Antifungal activity against Candida krusei E28 after 24 hrs by microdilution broth method; format: functional; settings: E28, 24 h; how it was run: as §3
Pichia kudriavzevii [32] = test: Antifungal activity against Candida krusei E28 after 48 hrs by microdilution broth method; format: functional; settings: E28, 48 h; how it was run: as §3
Nakaseomyces glabratus [33] = test: Antifungal activity against Candida glabrata 20/I after 24 hrs by microdilution broth method; format: functional; how it was run: as §3
Nakaseomyces glabratus [34] = test: Antifungal activity against Candida glabrata 20/I after 48 hrs by microdilution broth method; format: functional; how it was run: as §3
Trichosporon asahii [35] = test: Antifungal activity against Trichosporon asahii 1188 after 24 hrs by microdilution broth method; format: functional; settings: Trichosporon asahii, 1188, 24 h; how it was run: as §3
Trichosporon asahii [36] = test: Antifungal activity against Trichosporon asahii 1188 after 48 hrs by microdilution broth method; format: functional; settings: Trichosporon asahii, 1188, 48 h; how it was run: as §3
Aspergillus fumigatus [37] = test: Antifungal activity against Aspergillus fumigatus 231 after 24 hrs by microdilution broth method; format: functional; settings: Aspergillus fumigatus, 231, 24 h; how it was run: as §3
Aspergillus fumigatus [38] = test: Antifungal activity against Aspergillus fumigatus 231 after 48 hrs by microdilution broth method; format: functional; settings: Aspergillus fumigatus, 231, 48 h; how it was run: as §3
Lichtheimia corymbifera [39] = test: Antifungal activity against Absidia corymbifera 272 after 24 hrs by microdilution broth method; format: functional; settings: Lichtheimia corymbifera, 272, 24 h; how it was run: as §3
Lichtheimia corymbifera [40] = test: Antifungal activity against Absidia corymbifera 272 after 48 hrs by microdilution broth method; format: functional; settings: Lichtheimia corymbifera, 272, 48 h; how it was run: as §3
[41] = tested on: Trichophyton mentagrophytes; test: Antifungal activity against Trichophyton mentagrophytes 445 after 24 hrs by microdilution broth method; format: functional; settings: Trichophyton mentagrophytes, 445, 24 h
[42] = tested on: Trichophyton mentagrophytes; test: Antifungal activity against Trichophyton mentagrophytes 445 after 48 hrs by microdilution broth method; format: functional; settings: Trichophyton mentagrophytes, 445, 48 h
HepG2 = test: Cytotoxicity against human HepG2 cells after 24 hrs […]; format: cell-based; settings: HepG2, 24 h
[43] = Selectivity index, ratio of CI50 for human HepG2 cells to MIC100 for Mycobacterium tuberculosis H37Rv 331/88

## O=C(Nc1ccc(Cl)c(Cl)c1)c1ccc([N+](=O)[O-])cc1O
[1]
  MIC: 4 µM (≈ 1.31 µg/mL)
[2]
  MIC: 8 µM (≈ 2.62 µg/mL)
Mycobacterium avium [3]
  MIC: 32 µM (≈ 10.5 µg/mL)
Mycobacterium avium [4]
  MIC: 62.5 µM (≈ 20.4 µg/mL)
Mycobacterium kansasii [5]
  MIC: 4 µM (≈ 1.31 µg/mL)
Mycobacterium kansasii [6]
  MIC: 8 µM (≈ 2.62 µg/mL)
Mycobacterium kansasii [7]
  MIC: 8 µM (≈ 2.62 µg/mL)
Mycobacterium kansasii [8]
  MIC: 8 µM (≈ 2.62 µg/mL)
Mycobacterium kansasii [9]
  MIC: 16 µM (≈ 5.23 µg/mL)
Mycobacterium kansasii [10]
  MIC: 16 µM (≈ 5.23 µg/mL)
Staphylococcus aureus [11]
  MIC: 3.9 µM (≈ 1.28 µg/mL)
Staphylococcus aureus [12]
  MIC: 3.9 µM (≈ 1.28 µg/mL)
Staphylococcus aureus [13]
  MIC: 1.95 µM (≈ 0.638 µg/mL)
Staphylococcus aureus [14]
  MIC: 1.95 µM (≈ 0.638 µg/mL)
[15]
  MIC: 1.95 µM (≈ 0.638 µg/mL)
[16]
  MIC: 1.95 µM (≈ 0.638 µg/mL)
Enterococcus sp. [17]
  MIC: 125 µM (≈ 40.9 µg/mL)
Enterococcus sp. [18]
  MIC: 500 µM (≈ 164 µg/mL)
Escherichia coli [19]
  MIC: > 500 µM
Escherichia coli [20]
  MIC: > 500 µM
Klebsiella pneumoniae [21]
  MIC: > 500 µM
Klebsiella pneumoniae [22]
  MIC: > 500 µM
Klebsiella pneumoniae [23]
  MIC: > 500 µM
Klebsiella pneumoniae [24]
  MIC: > 500 µM
Pseudomonas aeruginosa [25]
  MIC: > 500 µM
Pseudomonas aeruginosa [26]
  MIC: > 500 µM
Candida albicans [27]
  MIC: 62.5 µM (≈ 20.4 µg/mL)
Candida albicans [28]
  MIC: 62.5 µM (≈ 20.4 µg/mL)
Candida tropicalis [29]
  MIC: 125 µM (≈ 40.9 µg/mL)
Candida tropicalis [30]
  MIC: > 250 µM
Pichia kudriavzevii [31]
  MIC: 7.81 µM (≈ 2.55 µg/mL)
Pichia kudriavzevii [32]
  MIC: 15.6 µM (≈ 5.11 µg/mL)
Nakaseomyces glabratus [33]
  MIC: 31.2 µM (≈ 10.2 µg/mL)
Nakaseomyces glabratus [34]
  MIC: 62.5 µM (≈ 20.4 µg/mL)
Trichosporon asahii [35]
  MIC: 7.81 µM (≈ 2.55 µg/mL)
Trichosporon asahii [36]
  MIC: 15.6 µM (≈ 5.11 µg/mL)
Aspergillus fumigatus [37]
  MIC: 31.2 µM (≈ 10.2 µg/mL)
Aspergillus fumigatus [38]
  MIC: 31.2 µM (≈ 10.2 µg/mL)
Lichtheimia corymbifera [39]
  MIC: 31.2 µM (≈ 10.2 µg/mL)
Lichtheimia corymbifera [40]
  MIC: 31.2 µM (≈ 10.2 µg/mL)
[41]
  MIC: 125 µM (≈ 40.9 µg/mL)
[42]
  MIC: 125 µM (≈ 40.9 µg/mL)
HepG2
  IC50: 1400 nM
[43]
  Selectivity Index: 0.175
